# ChEMBL document CHEMBL2417457, “Octahydropyrrolo[3,4-c]pyrrole negative allosteric modulators of mGlu1” (Bioorg Med Chem Lett, 2013)
# pIC50: −log10 of the molar value. Calls of active or inactive are those of the source. The rule behind the calls is not given here.
# Biological target: T1, Metabotropic glutamate receptor 1 (Homo sapiens, UniProt Q13255)
# Experiment: Negative allosteric modulation of human mGlu1 receptor expressed in HEK293A TREx cells assessed as calcium flux at 30 uM after 45 mins relative to glutamate
# Assay type: functional, cell-based
# Settings: HEK293-A
# Outline: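 Tetracycline-induced HEK293A TREx cells expressing human mGlu1 were loaded with Fluo-4 for Ca2+ flux. Test compound was given at 30 μM. Response amplitude is expressed as a percentage of the maximal response to 100 μM glutamate, averaged over n ≥ 3.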
# Target sequence in this assay (Q13255 19-1194 limits assumed): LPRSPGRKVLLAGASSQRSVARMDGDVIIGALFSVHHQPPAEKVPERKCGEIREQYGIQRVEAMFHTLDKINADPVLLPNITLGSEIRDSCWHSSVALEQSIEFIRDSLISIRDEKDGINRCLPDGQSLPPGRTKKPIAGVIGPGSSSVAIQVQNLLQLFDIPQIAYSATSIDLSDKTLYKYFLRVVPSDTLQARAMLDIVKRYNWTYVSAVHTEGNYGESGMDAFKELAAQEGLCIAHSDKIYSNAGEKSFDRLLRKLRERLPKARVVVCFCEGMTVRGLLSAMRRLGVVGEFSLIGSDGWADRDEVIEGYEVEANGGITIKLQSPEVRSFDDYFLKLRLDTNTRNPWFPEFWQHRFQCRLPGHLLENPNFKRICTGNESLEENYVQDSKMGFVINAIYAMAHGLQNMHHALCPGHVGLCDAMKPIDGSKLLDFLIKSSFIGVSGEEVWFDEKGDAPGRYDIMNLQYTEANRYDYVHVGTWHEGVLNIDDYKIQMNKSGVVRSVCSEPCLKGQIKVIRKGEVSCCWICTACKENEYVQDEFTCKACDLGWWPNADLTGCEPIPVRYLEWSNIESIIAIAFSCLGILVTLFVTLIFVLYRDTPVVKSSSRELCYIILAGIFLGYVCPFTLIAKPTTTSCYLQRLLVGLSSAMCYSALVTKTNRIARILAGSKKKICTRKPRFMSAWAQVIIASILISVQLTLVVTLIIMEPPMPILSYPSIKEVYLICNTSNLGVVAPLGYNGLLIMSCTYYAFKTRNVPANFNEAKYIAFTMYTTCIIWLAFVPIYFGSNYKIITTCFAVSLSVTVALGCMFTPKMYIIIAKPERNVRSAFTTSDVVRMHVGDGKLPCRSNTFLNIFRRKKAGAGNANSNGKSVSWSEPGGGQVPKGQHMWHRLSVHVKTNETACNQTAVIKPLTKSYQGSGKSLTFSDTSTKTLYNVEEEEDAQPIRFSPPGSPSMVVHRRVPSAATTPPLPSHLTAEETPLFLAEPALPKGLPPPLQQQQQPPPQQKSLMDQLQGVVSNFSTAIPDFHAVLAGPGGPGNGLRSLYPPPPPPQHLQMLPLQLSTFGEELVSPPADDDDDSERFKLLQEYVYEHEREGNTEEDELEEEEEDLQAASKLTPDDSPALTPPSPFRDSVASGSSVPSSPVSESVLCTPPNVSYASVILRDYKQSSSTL
row,Compound,%max [%]
1,N#Cc1cnccc1N1C[C@H]2CN(C(=O)C34CC5CC(CC(C5)C3)C4)C[C@H]2C1,36.8
2,N#Cc1ccccc1N1C[C@H]2CN(C(=O)C34CC5CC(CC(C5)C3)C4)C[C@H]2C1,6.9
3,O=C(N1C[C@@H]2CN(c3ncccn3)C[C@@H]2C1)C12CC3CC(CC(C3)C1)C2,10.3
4,O=C(CC1CCCCC1)N1C[C@@H]2CN(c3ccccn3)C[C@@H]2C1,47.6
5,O=C(N1C[C@@H]2CN(c3ccccn3)C[C@@H]2C1)C12C3C4C5C3C1C5C42 (stereo partly specified),58.7
6,O=C(N1CC2CCCC(C2)C1)N1C[C@@H]2CN(c3ccccn3)C[C@@H]2C1,-1.5
7,O=C(N1C[C@@H]2CN(c3nccs3)C[C@@H]2C1)C12CC3CC(CC(C3)C1)C2,56.6

# The next lines start with the values.
row,%max [%],Compound
1,-5.8,O=C(N1CC2CCC(C2)C1)N1C[C@@H]2CN(c3ccccn3)C[C@@H]2C1
2,0,O=C(CC12CC3CC(CC(C3)C1)C2)N1C[C@@H]2CN(c3ccccn3)C[C@@H]2C1
3,12.2,N#Cc1cccnc1N1C[C@H]2CN(C(=O)C34CC5CC(CC(C5)C3)C4)C[C@H]2C1
4,-7.5,CC1(C)[C@@H]2CN(C(=O)N3C[C@@H]4CN(c5ccccn5)C[C@@H]4C3)C[C@@H]21
5,2.1,O=C(N1C[C@@H]2CN(c3ncccc3F)C[C@@H]2C1)C12CC3CC(CC(C3)C1)C2
6,2.2,O=C(N1C[C@@H]2CN(c3ccc(F)cn3)C[C@@H]2C1)C12CC3CC(CC(C3)C1)C2
7,2.3,O=C(N1C[C@@H]2CN(c3cccc(F)n3)C[C@@H]2C1)C12CC3CC(CC(C3)C1)C2

# Biological target: T1, Metabotropic glutamate receptor 1
# Experiment: Negative allosteric modulation of human mGlu1 receptor expressed in HEK293A TREx cells assessed as calcium flux after 45 mins
# Assay type: functional, cell-based, HEK293-A
# Settings: not given
# Outline: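 HEK293A TREx cells stably expressing human mGlu1 were induced overnight with 50 ng/mL tetracycline at 37 °C. Ten-point 1:3 compound series were added for 2.3 min, then an EC20 of glutamate, then an EC80 of glutamate 1.9 min later. Ca2+ flux was read for 1.7 min. Values are the average of n ≥ 3.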
# Target sequence in this assay (Q13255 whole entry): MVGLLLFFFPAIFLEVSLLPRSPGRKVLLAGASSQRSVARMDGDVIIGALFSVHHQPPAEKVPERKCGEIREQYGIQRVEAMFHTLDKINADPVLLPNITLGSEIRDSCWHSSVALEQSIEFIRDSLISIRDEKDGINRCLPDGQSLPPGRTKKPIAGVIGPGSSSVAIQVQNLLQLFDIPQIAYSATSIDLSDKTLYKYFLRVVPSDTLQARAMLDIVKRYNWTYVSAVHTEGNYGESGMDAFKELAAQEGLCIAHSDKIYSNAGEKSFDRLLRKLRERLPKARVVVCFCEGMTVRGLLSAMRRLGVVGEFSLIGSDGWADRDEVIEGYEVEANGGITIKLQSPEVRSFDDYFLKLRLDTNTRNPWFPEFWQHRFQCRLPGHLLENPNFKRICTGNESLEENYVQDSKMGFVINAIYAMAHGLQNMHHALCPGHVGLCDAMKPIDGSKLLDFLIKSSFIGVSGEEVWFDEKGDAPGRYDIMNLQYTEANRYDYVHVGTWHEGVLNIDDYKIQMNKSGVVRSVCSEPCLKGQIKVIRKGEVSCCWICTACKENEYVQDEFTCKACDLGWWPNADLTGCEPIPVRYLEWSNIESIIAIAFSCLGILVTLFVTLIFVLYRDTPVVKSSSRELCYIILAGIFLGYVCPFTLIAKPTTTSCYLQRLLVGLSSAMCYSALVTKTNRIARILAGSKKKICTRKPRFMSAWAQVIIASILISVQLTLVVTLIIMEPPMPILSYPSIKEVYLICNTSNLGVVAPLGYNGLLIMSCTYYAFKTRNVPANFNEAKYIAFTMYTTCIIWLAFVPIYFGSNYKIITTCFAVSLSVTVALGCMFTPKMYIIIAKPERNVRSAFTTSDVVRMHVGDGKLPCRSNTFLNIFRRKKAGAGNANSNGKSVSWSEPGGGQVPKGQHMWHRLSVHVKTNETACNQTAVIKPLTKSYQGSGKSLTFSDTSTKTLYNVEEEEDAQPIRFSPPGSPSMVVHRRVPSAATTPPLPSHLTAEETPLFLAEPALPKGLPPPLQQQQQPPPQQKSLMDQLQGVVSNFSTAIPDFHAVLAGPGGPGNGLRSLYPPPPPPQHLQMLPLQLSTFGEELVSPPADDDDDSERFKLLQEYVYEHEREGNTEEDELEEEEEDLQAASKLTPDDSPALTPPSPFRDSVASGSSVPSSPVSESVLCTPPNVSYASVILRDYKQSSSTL
row,Compound,pIC50
1,N#Cc1cnccc1N1C[C@H]2CN(C(=O)C34CC5CC(CC(C5)C3)C4)C[C@H]2C1,< 5.00
2,N#Cc1ccccc1N1C[C@H]2CN(C(=O)C34CC5CC(CC(C5)C3)C4)C[C@H]2C1,6.73
3,CC(C)(C)C(=O)N1C[C@@H]2CN(c3ccccn3)C[C@@H]2C1,< 4.52
4,O=C(N1C[C@@H]2CN(c3ncccn3)C[C@@H]2C1)C12CC3CC(CC(C3)C1)C2,< 5.00
5,O=C(CC1CCCCC1)N1C[C@@H]2CN(c3ccccn3)C[C@@H]2C1,< 5.00
6,O=C(N1C[C@@H]2CN(c3ccccn3)C[C@@H]2C1)C12C3C4C5C3C1C5C42 (stereo partly specified),< 5.00
7,O=C(N1CC2CCCC(C2)C1)N1C[C@@H]2CN(c3ccccn3)C[C@@H]2C1,5.72
8,O=C(N1C[C@@H]2CN(c3nccs3)C[C@@H]2C1)C12CC3CC(CC(C3)C1)C2,< 5.00

# The remaining lines, values ahead:
row,pIC50,Compound
1,4.92,CC1(C)[C@@H]2CN(C(=O)N3C[C@@H]4CN(c5ccccn5)C[C@@H]4C3)C[C@@H]21
2,6.00,O=C(N1C[C@@H]2CN(c3ncccc3F)C[C@@H]2C1)C12CC3CC(CC(C3)C1)C2
3,6.32,O=C(N1C[C@@H]2CN(c3ccc(F)cn3)C[C@@H]2C1)C12CC3CC(CC(C3)C1)C2
4,< 4.52,CC(C)(C)CC(=O)N1C[C@@H]2CN(c3ccccn3)C[C@@H]2C1
5,7.03,O=C(N1C[C@@H]2CN(c3cccc(F)n3)C[C@@H]2C1)C12CC3CC(CC(C3)C1)C2

# Biological target: T1, Metabotropic glutamate receptor 1
# Experiment: Negative allosteric modulation of human mGlu1 receptor up to 30 uM
# Settings: not given
# Target sequence in this assay (Q13255 whole entry, looked up): as the sequence (Q13255 whole entry) above
row,Compound,Activity
1,CC(C)(C)CC(=O)N1C[C@@H]2CN(c3ccccn3)C[C@@H]2C1,inactive

# System: Plasma
# Experiment: Fraction unbound in rat plasma
# Assay type: ADME, cell-free
# Settings: not given
# Outline: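 Unbound fraction was determined by equilibrium dialysis against rat plasma or rat brain homogenate.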
row,Compound,Fu [%]
1,N#Cc1ccccc1N1C[C@H]2CN(C(=O)C34CC5CC(CC(C5)C3)C4)C[C@H]2C1,1.4
2,O=C(N1C[C@@H]2CN(c3ccc(F)cn3)C[C@@H]2C1)C12CC3CC(CC(C3)C1)C2,1.5
3,O=C(N1C[C@@H]2CN(c3cccc(F)n3)C[C@@H]2C1)C12CC3CC(CC(C3)C1)C2,1.2
